The target of assay [1] is T1, Sphingosine kinase 2 (Mus musculus) (UniProt Q9JIA7).
T1 sequence (whole entry): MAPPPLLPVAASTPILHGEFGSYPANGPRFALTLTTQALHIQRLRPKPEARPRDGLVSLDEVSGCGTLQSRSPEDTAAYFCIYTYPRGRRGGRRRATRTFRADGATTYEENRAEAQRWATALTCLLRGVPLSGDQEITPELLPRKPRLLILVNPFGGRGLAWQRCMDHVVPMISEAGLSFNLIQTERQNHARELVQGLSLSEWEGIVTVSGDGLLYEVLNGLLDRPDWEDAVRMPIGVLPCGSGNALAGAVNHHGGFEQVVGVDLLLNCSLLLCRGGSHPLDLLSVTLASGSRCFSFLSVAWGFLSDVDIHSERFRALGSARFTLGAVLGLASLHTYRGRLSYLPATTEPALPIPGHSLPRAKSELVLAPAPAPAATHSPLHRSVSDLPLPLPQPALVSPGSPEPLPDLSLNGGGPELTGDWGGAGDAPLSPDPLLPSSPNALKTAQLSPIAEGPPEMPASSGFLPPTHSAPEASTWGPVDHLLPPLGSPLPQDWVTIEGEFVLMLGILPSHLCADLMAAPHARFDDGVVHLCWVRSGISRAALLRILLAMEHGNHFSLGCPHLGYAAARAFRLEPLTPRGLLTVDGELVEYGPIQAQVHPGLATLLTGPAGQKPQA
Briefly: Inhibition of mouse recombinant SphK2 assessed as remaining enzyme activity at 10 uM using gamma[32P]ATP incubated for 20 mins by liquid scintillation counting method. Summed up:
(§1)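 Cell lysate containing recombinant mouse SphK2 incubated with sphingosine and γ-[³²P]ATP, with or without inhibitor, 20 min. Reactions extracted, ³²P-S1P separated by TLC and counted by liquid scintillation. Activity reported as ³²P-S1P formed; screened at 10 μM, with some compounds also assayed at 1 μM. Each value is the mean of two experiments.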

Assay [2] deals with T1, Sphingosine kinase 2 (Mus musculus). Briefly: Inhibition of mouse recombinant SphK2 assessed as remaining enzyme activity at 1 uM using gamma[32P]ATP incubated for 20 mins by liquid scintillation counting method. In short, it runs like this:
as §1

The text below walks through data of ChEMBL document CHEMBL3627716, “Structure-activity relationship studies of the lipophilic tail region of sphingosine kinase 2 inhibitors” (Bioorg Med Chem Lett, 2015).

As for `N=C(N)N1CCC[C@H]1c1nc(-c2ccc(N3CCN(Cc4ccccc4)CC3)cc2)no1`, the Activity in assay [1] was 89%.

For `CCCCCCc1ccc(-c2noc([C@@H]3CCN3C(=N)N)n2)cc1`, the Activity in assay [1] amounted to 45%; in assay [2], 86%.

Regarding `N=C(N)N1CC[C@H]1c1nc(-c2ccc(-c3ccccc3)cc2)no1`, the Activity in assay [1] turned out to be 91%.

For the compound `CCOCc1cc(C)cc(Cc2ccc(-c3noc([C@@H]4CCCN4C(=N)N)n3)cc2)c1`, the Activity in assay [1] came out at 46%; in assay [2] it was 99%.

For `N=C(N)N1CCC[C@H]1c1nc(-c2ccc(CCc3ccccc3)cc2)no1`, in assay [1], the Activity is 70%.

Consider `CC(C)CC(=O)N1CCN(c2ccc(-c3noc([C@@H]4CCCN4C(=N)N)n3)cc2)CC1`, for which, in assay [1], the Activity turned out to be 90%.

As to `CCCCCCCCCCc1ccc(-c2noc([C@@H]3CCN3C(=N)N)n2)cc1`, the Activity in assay [1] is 12%.

On to `CCCCCCCCCCCCc1noc([C@@H]2CCCN2C(=N)N)n1`, for which the Activity in assay [1] amounted to 57%.

For `CCCCCCCCCCCCCCc1ccc(-c2noc([C@@H]3CCCN3C(=N)N)n2)cc1`, the Activity is 16% in assay [1] and 52% in assay [2].

As to `N=C(N)N1CCC[C@H]1c1nc(-c2ccc(N3CCN(C(=O)Cc4ccccc4)CC3)cc2)no1`, in assay [1], the Activity was found to be 86%.

As for `N=C(N)N1CCC[C@H]1c1nc(-c2ccc(N3CCN(C(=O)C45CC6CC(CC(C6)C4)C5)CC3)cc2)no1`, the Activity in assay [1] was 87%.

In the case of `N=C(N)N1CCC[C@H]1c1nc(-c2ccc(CS(=O)(=O)c3ccccc3)cc2)no1`, in assay [1], the Activity is 88%.

In the case of `N=C(N)N1CC[C@H]1c1nc(-c2ccc(N3CCOCC3)cc2)no1`, the Activity in assay [1] amounted to 94%.

With `CCCCCCCCCCCCCCCCc1noc([C@@H]2CCCN2C(=N)N)n1`, the Activity in assay [1] is 52%.

As for `CCCCCCc1ccc(-c2noc([C@@H]3CCCN3C(=N)N)n2)cc1`, the Activity was 35% in assay [1] and 76% in assay [2].

For the compound `CCCCCCCCc1noc([C@@H]2CCCN2C(=N)N)n1`, the Activity in assay [1] was determined as 88%.

As to `CCCCCCCCCCc1ccc(-c2noc([C@@H]3CCCN3C(=N)N)n2)cc1`, the Activity in assay [1] was 9%; in assay [2], 46%.

Regarding `CCCCCCCCc1ccc(-c2noc([C@@H]3CCCN3C(=N)N)n2)cc1`, the Activity came out at 9% in assay [1] and 44% in assay [2].

For `CN1CCN(c2ccc(-c3noc([C@@H]4CCN4C(=N)N)n3)cc2)CC1`, the Activity in assay [1] amounted to 90%.

`N=C(N)N1CCC[C@H]1c1nc(-c2ccc(I)cc2)no1`: in assay [1], the Activity turned out to be 63%.

`CCCCCCCCCCCCc1ccc(-c2noc([C@@H]3CCCN3C(=N)N)n2)cc1`: the Activity is 15% in assay [1] and 56% in assay [2].
